Test results: ChEMBL document CHEMBL1255404, “Spread of OXA-48-encoding plasmid in Turkey and beyond” (2010)
Values after ≈ are worked out from the molar mass of the structure shown.

Key:
Format in all cases: functional
Escherichia coli [1] = assay: Antimicrobial activity against Escherichia coli isolate J53 harboring pA-1 containing beta-lactamase OXA-48 located within transposon Tn1999 by Etest method
Method in brief: (§1)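 β-Lactam MICs read with Etest strips. Strains are E. coli J53 recipient and J53 transconjugants carrying OXA-48-positive plasmids recovered from clinical enterobacterial isolates.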

Escherichia coli [2] = assay: Antimicrobial activity against Escherichia coli isolate A expressing beta-lactamase OXA-48 and TEM-150 by Etest method
Escherichia coli [3] = assay: Antimicrobial activity against Escherichia coli isolate J53 harboring p3A containing beta-lactamase OXA-48 located within transposon Tn1999 by Etest method; method in brief: as §1
Klebsiella pneumoniae [4] = assay: Antimicrobial activity against Klebsiella pneumoniae isolate KpBIC expressing beta-lactamase OXA-48 by Etest method
Method in brief: (§2)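 MICs of β-lactams read from Etest strips. The test organisms are carbapenem-resistant, OXA-48-positive clinical Enterobacteriaceae isolates recovered from Turkey, Lebanon, Egypt, France and Belgium.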

Escherichia coli [5] = assay: Antimicrobial activity against Escherichia coli isolate J53 harboring pBb containing beta-lactamase OXA-48 located within transposon Tn1999.2 by Etest method; method in brief: as §1
Klebsiella pneumoniae [6] = assay: Antimicrobial activity against Klebsiella pneumoniae isolate Kp4A expressing beta-lactamase OXA-48 and CTX-M-15 by Etest method
Klebsiella pneumoniae [7] = assay: Antimicrobial activity against Klebsiella pneumoniae isolate Kp7A expressing beta-lactamase OXA-48 by Etest method; method in brief: as §2
Escherichia coli [8] = assay: Antimicrobial activity against Escherichia coli isolate J53 harboring p7A containing beta-lactamase OXA-48 located within transposon Tn1999 by Etest method; method in brief: as §1
Escherichia coli [9] = assay: Antimicrobial activity against Escherichia coli isolate J53 harboring pEnc2 containing beta-lactamase OXA-48 located within transposon Tn1999 by Etest method; method in brief: as §1
Klebsiella pneumoniae [10] = assay: Antimicrobial activity against Klebsiella pneumoniae isolate Kp3A expressing beta-lactamase OXA-48 by Etest method; method in brief: as §2
Enterobacter cloacae [11] = assay: Antimicrobial activity against Enterobacter cloacae isolate 1 expressing beta-lactamase OXA-48 and SHV-5 by Etest method
Enterobacter cloacae [12] = assay: Antimicrobial activity against Enterobacter cloacae isolate 2 expressing beta-lactamase OXA-48 and SHV-5 by Etest method
Klebsiella pneumoniae [13] = assay: Antimicrobial activity against Klebsiella pneumoniae isolate Kp11978 expressing beta-lactamase OXA-48, SHV-2a and TEM-1 by Etest method
Escherichia coli [14] = assay: Antimicrobial activity against Escherichia coli isolate J53 harboring p6A containing beta-lactamase OXA-48 located within transposon Tn1999 by Etest method; method in brief: as §1
Escherichia coli [15] = assay: Antimicrobial activity against Escherichia coli isolate J53 by Etest method; method in brief: as §1
Escherichia coli [16] = assay: Antimicrobial activity against Escherichia coli isolate J53 harboring pL containing beta-lactamase OXA-48 located within transposon Tn1999.2 by Etest method; method in brief: as §1
Klebsiella pneumoniae [17] = assay: Antimicrobial activity against Klebsiella pneumoniae isolate KpBEL expressing beta-lactamase OXA-48 by Etest method; method in brief: as §2
Klebsiella pneumoniae [18] = assay: Antimicrobial activity against Klebsiella pneumoniae isolate Kp6A expressing beta-lactamase OXA-48 and TEM-150 by Etest method
Klebsiella pneumoniae [19] = assay: Antimicrobial activity against Klebsiella pneumoniae isolate KpL expressing beta-lactamase OXA-48 by Etest method
Escherichia coli [20] = assay: Antimicrobial activity against Escherichia coli isolate J53 harboring pCF containing beta-lactamase OXA-48 located within transposon Tn1999 by Etest method; method in brief: as §1
Providencia rettgeri = assay: Antimicrobial activity against Providencia rettgeri isolate expressing beta-lactamase OXA-48 and TEM-101 by Etest method
Escherichia coli [21] = assay: Antimicrobial activity against Escherichia coli isolate J53 harboring p5A containing beta-lactamase OXA-48 located within transposon Tn1999 by Etest method; method in brief: as §1
Klebsiella pneumoniae [22] = assay: Antimicrobial activity against Klebsiella pneumoniae isolate KpI-2 expressing beta-lactamase OXA-48 and CTX-M-15 by Etest method
Escherichia coli [23] = assay: Antimicrobial activity against Escherichia coli isolate J53 harboring p4A containing beta-lactamase OXA-48 located within transposon Tn1999 by Etest method; method in brief: as §1
Escherichia coli [24] = assay: Antimicrobial activity against Escherichia coli isolate J53 harboring pI-1 containing beta-lactamase OXA-48 located within transposon Tn1999.2 by Etest method; method in brief: as §1
Escherichia coli [25] = assay: Antimicrobial activity against Escherichia coli isolate J53 harboring pI-2 containing beta-lactamase OXA-48 located within transposon Tn1999.2 by Etest method; method in brief: as §1
Escherichia coli [26] = assay: Antimicrobial activity against Escherichia coli isolate TOP10 harboring pPR containing beta-lactamase and TEM-101 by Etest method
Method in brief: (§3)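 β-Lactam MICs read with Etest strips. Strains are E. coli TOP10 host and TOP10 transformants made with plasmid DNA extract when conjugation failed. Transformants were selected on LB agar with ticarcillin 50 μg/ml.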

Klebsiella pneumoniae [27] = assay: Antimicrobial activity against Klebsiella pneumoniae isolate Kp5A expressing beta-lactamase OXA-48 and SHV-5 by Etest method
Escherichia coli [28] = assay: Antimicrobial activity against Escherichia coli isolate TOP10 harboring pBIC containing beta-lactamase OXA-48 located within transposon Tn1999.2 by Etest method; method in brief: as §3
Escherichia coli [29] = assay: Antimicrobial activity against Escherichia coli isolate J53 harboring pE containing beta-lactamase OXA-48 located within transposon Tn1999.2 by Etest method; method in brief: as §1
Escherichia coli [30] = assay: Antimicrobial activity against Escherichia coli isolate J53 harboring pBEL containing beta-lactamase OXA-48 located within transposon Tn1999.2 by Etest method; method in brief: as §1
Klebsiella pneumoniae [31] = assay: Antimicrobial activity against Klebsiella pneumoniae isolate KpE expressing beta-lactamase OXA-48 and CTX-M-15 by Etest method
Klebsiella pneumoniae [32] = assay: Antimicrobial activity against Klebsiella pneumoniae isolate KpI-1 expressing beta-lactamase OXA-48 and CTX-M-15 by Etest method
Citrobacter freundii = assay: Antimicrobial activity against Citrobacter freundii isolate expressing beta-lactamase OXA-48 by Etest method
Escherichia coli [33] = assay: Antimicrobial activity against Escherichia coli isolate J53 harboring pEcA containing beta-lactamase OXA-48 located within transposon Tn1999.2 by Etest method; method in brief: as §1
Escherichia coli [34] = assay: Antimicrobial activity against Escherichia coli isolate TOP10 by Etest method; method in brief: as §3
Escherichia coli [35] = assay: Antimicrobial activity against Escherichia coli isolate J53 harboring pEnc1 containing beta-lactamase OXA-48 located within transposon Tn1999 by Etest method; method in brief: as §1
Klebsiella pneumoniae [36] = assay: Antimicrobial activity against Klebsiella pneumoniae isolate KpB expressing OXA-48 and CTX-M-15 by Etest method

Structure (SMILES) | MIC (Escherichia coli [1]) [µg/mL] | MIC (Escherichia coli [2]) [µg/mL] | MIC (Escherichia coli [3]) [µg/mL] | MIC (Klebsiella pneumoniae [4]) [µg/mL] | MIC (Escherichia coli [5]) [µg/mL] | MIC (Klebsiella pneumoniae [6]) [µg/mL] | MIC (Klebsiella pneumoniae [7]) [µg/mL] | MIC (Escherichia coli [8]) [µg/mL] | MIC (Escherichia coli [9]) [µg/mL] | MIC (Klebsiella pneumoniae [10]) [µg/mL] | MIC (Enterobacter cloacae [11]) [µg/mL] | MIC (Enterobacter cloacae [12]) [µg/mL] | MIC (Klebsiella pneumoniae [13]) [µg/mL] | MIC (Escherichia coli [14]) [µg/mL] | MIC (Escherichia coli [15]) [µg/mL] | MIC (Escherichia coli [16]) [µg/mL] | MIC (Klebsiella pneumoniae [17]) [µg/mL] | MIC (Klebsiella pneumoniae [18]) [µg/mL] | MIC (Klebsiella pneumoniae [19]) [µg/mL] | MIC (Escherichia coli [20]) [µg/mL] | further results
CO/N=C(\C(=O)N[C@@H]1C(=O)N2C(C(=O)O)=C(COC(C)=O)CS[C@H]12)c1csc(N)n1 [CEFOTAXIME] | 0.06 (≈ 0.132 µM) | 64 (≈ 141 µM) | 0.5 (≈ 1.1 µM) | 0.5 (≈ 1.1 µM) | 0.5 (≈ 1.1 µM) | 64 (≈ 141 µM) | 0.5 (≈ 1.1 µM) | 0.5 (≈ 1.1 µM) | 0.25 (≈ 0.549 µM) | 1 (≈ 2.2 µM) | > 512 | 512 (≈ 1120 µM) | 64 (≈ 141 µM) | 0.12 (≈ 0.263 µM) | 0.06 (≈ 0.132 µM) | 0.25 (≈ 0.549 µM) | 0.12 (≈ 0.263 µM) | 64 (≈ 141 µM) | 1.5 (≈ 3.29 µM) | 0.12 (≈ 0.263 µM) | MIC (Providencia rettgeri): 64 µg/mL (≈ 141 µM); MIC (Escherichia coli [21]): 0.12 µg/mL (≈ 0.263 µM); MIC (Klebsiella pneumoniae [22]): 64 µg/mL (≈ 141 µM); MIC (Escherichia coli [23]): 0.12 µg/mL (≈ 0.263 µM); MIC (Escherichia coli [24]): 0.12 µg/mL (≈ 0.263 µM); MIC (Escherichia coli [25]): 0.12 µg/mL (≈ 0.263 µM); MIC (Escherichia coli [26]): 32 µg/mL (≈ 70.3 µM); MIC (Klebsiella pneumoniae [27]): 64 µg/mL (≈ 141 µM); MIC (Escherichia coli [28]): 0.5 µg/mL (≈ 1.1 µM); MIC (Escherichia coli [29]): 0.12 µg/mL (≈ 0.263 µM); MIC (Escherichia coli [30]): 0.12 µg/mL (≈ 0.263 µM); MIC (Klebsiella pneumoniae [31]): 64 µg/mL (≈ 141 µM); MIC (Klebsiella pneumoniae [32]): 64 µg/mL (≈ 141 µM); MIC (Citrobacter freundii): 64 µg/mL (≈ 141 µM); MIC (Escherichia coli [33]): 0.12 µg/mL (≈ 0.263 µM); MIC (Escherichia coli [34]): 0.06 µg/mL (≈ 0.132 µM); MIC (Escherichia coli [35]): 0.25 µg/mL (≈ 0.549 µM); MIC (Klebsiella pneumoniae [36]): > 512 µg/mL
CO[C@@]1(NC(=O)Cc2cccs2)C(=O)N2C(C(=O)O)=C(COC(N)=O)CS[C@@H]21 [CEFOXITIN] | 2 (≈ 4.68 µM) | 128 (≈ 299 µM) | 2 (≈ 4.68 µM) | 128 (≈ 299 µM) | 4 (≈ 9.36 µM) | 128 (≈ 299 µM) | 128 (≈ 299 µM) | 2 (≈ 4.68 µM) | 2 (≈ 4.68 µM) | 2 (≈ 4.68 µM) | > 512 | 512 (≈ 1200 µM) | 128 (≈ 299 µM) | 2 (≈ 4.68 µM) | 2 (≈ 4.68 µM) | 2 (≈ 4.68 µM) | 2 (≈ 4.68 µM) | 128 (≈ 299 µM) | 8 (≈ 18.7 µM) | 2 (≈ 4.68 µM) | MIC (Providencia rettgeri): 128 µg/mL (≈ 299 µM); MIC (Escherichia coli [21]): 2 µg/mL (≈ 4.68 µM); MIC (Klebsiella pneumoniae [22]): 128 µg/mL (≈ 299 µM); MIC (Escherichia coli [23]): 2 µg/mL (≈ 4.68 µM); MIC (Escherichia coli [24]): 2 µg/mL (≈ 4.68 µM); MIC (Escherichia coli [25]): 2 µg/mL (≈ 4.68 µM); MIC (Escherichia coli [26]): 4 µg/mL (≈ 9.36 µM); MIC (Klebsiella pneumoniae [27]): 128 µg/mL (≈ 299 µM); MIC (Escherichia coli [28]): 2 µg/mL (≈ 4.68 µM); MIC (Escherichia coli [29]): 2 µg/mL (≈ 4.68 µM); MIC (Escherichia coli [30]): 2 µg/mL (≈ 4.68 µM); MIC (Klebsiella pneumoniae [31]): 128 µg/mL (≈ 299 µM); MIC (Klebsiella pneumoniae [32]): 128 µg/mL (≈ 299 µM); MIC (Citrobacter freundii): 128 µg/mL (≈ 299 µM); MIC (Escherichia coli [33]): 2 µg/mL (≈ 4.68 µM); MIC (Escherichia coli [34]): 4 µg/mL (≈ 9.36 µM); MIC (Escherichia coli [35]): 2 µg/mL (≈ 4.68 µM); MIC (Klebsiella pneumoniae [36]): 128 µg/mL (≈ 299 µM)
